Results from ChEMBL document CHEMBL2040734, “Benzothiazoles: search for anticancer agents” (2012).

How the values were obtained:
Type in all cases: functional
[1] = system: OVCAR-4; assay: Cytotoxicity against human OVCAR4 cells assessed as cell growth at 100 uM after 48 hrs by sulforhodamine B assay; conditions: OVCAR-4, 48 h, read-out: Activity
[2] = system: CAKI-1; assay: Cytotoxicity against human Caki1 cells assessed as cell growth at 0.1 uM after 48 hrs by sulforhodamine B assay; conditions: CAKI-1, 48 h, read-out: Activity
How it was run: (§1)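 NCI-60 five-dose screen. Cells were grown in RPMI 1640 with 5% FBS and 2 mM L-glutamine and preincubated 24 h. Compound (DMSO stock) was tested at 0.01, 0.1, 1, 10 and 100 µM for 48 h at 37 °C. Cells were fixed in situ with cold TCA (final 10%) and stained with 0.4% SRB. A515 was read, and percent growth was calculated against time-zero and control plates.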

[3] = system: KM12; assay: Cytotoxicity against human KM12 cells assessed as cell growth at 0.01 uM after 48 hrs by sulforhodamine B assay; conditions: KM12, 48 h, read-out: Activity
[4] = system: SK-MEL-5; assay: Cytotoxicity against human SK-MEL-5 cells assessed as cell growth at 0.1 uM after 48 hrs by sulforhodamine B assay; conditions: SK-MEL-5, 48 h, read-out: Activity
[5] = system: TK-10; assay: Cytotoxicity against human TK10 cells assessed as cell growth at 0.1 uM after 48 hrs by sulforhodamine B assay; conditions: TK-10, 48 h, read-out: Activity
[6] = system: TK-10; assay: Cytotoxicity against human TK10 cells assessed as cell growth at 0.01 uM after 48 hrs by sulforhodamine B assay; conditions: TK-10, 48 h, read-out: Activity
[7] = system: SN12C; assay: Cytotoxicity against human SN12C cells assessed as cell growth at 10 uM after 48 hrs by sulforhodamine B assay; conditions: read-out: Activity
[8] = system: SK-MEL-5; assay: Cytotoxicity against human SK-MEL-5 cells assessed as cell growth at 10 '-5 M after 48 hrs by sulforhodamine B assay; conditions: SK-MEL-5, 48 h, read-out: Activity
[9] = system: HOP-62; assay: Cytotoxicity against human HOP62 cells assessed as cell growth at 100 uM after 48 hrs by sulforhodamine B assay; conditions: HOP-62, 48 h, read-out: Activity
How it was run: (§2)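 Five-dose NCI panel run at 0.01, 0.1, 1, 10 and 100 µM. Cells were in RPMI 1640 with 5% FBS and 2 mM L-glutamine, seeded at 5000–40,000 cells/well and pre-incubated 24 h. Drug was diluted from a DMSO stock into medium with 50 µg/ml gentamicin. Exposure was 48 h at 37 °C, 5% CO2. Cells were fixed with cold TCA and stained with 0.4% SRB, read at 515 nm. Percent growth came from time-zero, control and test absorbances.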

[10] = system: SNB-19; assay: Cytotoxicity against human SNB19 cells assessed as cell growth at 1 uM after 48 hrs by sulforhodamine B assay; conditions: SNB-19, 48 h, read-out: Activity
[11] = system: DU-145; assay: Growth inhibition of human DU145 cells after 48 hrs by sulforhodamine B assay; conditions: DU-145, 48 h; for CC50: read-out: LC50 (the source's name)
How it was run: (§3)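 Adherent NCI-60 lines were grown in RPMI 1640 with 5% FBS and 2 mM L-glutamine, plated at 5000–40,000 cells/well and preincubated 24 h. They were then exposed to five concentrations (0.01–100 µM, from a DMSO stock) for 48 h at 37 °C, 5% CO2. Cells were fixed with cold TCA (10% final, 60 min, 4 °C) and stained with 0.4% SRB. Dye was solubilized in 10 mM Tris base and A515 read. GI50 was derived from time-zero, control and treated absorbances.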

[12] = system: SNB-19; assay: Cytotoxicity against human SNB19 cells assessed as cell growth at 100 uM after 48 hrs by sulforhodamine B assay; conditions: SNB-19, 48 h, read-out: Activity
[13] = system: CCRF-CEM; assay: Cytotoxicity against human CCRF-CEM cells assessed as cell growth at 10 uM after 48 hrs by sulforhodamine B assay; conditions: read-out: Activity
How it was run: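 CCRF-CEM suspension leukemia cells in RPMI 1640 with 5% FBS and 2 mM L-glutamine, plated 24 h before dosing. Five concentrations (0.01–100 µM) were applied from a DMSO stock for 48 h at 37 °C. Settled cells were fixed with 80% TCA (final 16%) and stained with SRB, with read-out at 515 nm. Percent growth was derived from time-zero and control absorbances.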

[14] = system: SR; assay: Cytotoxicity against human SR cells assessed as cell growth at 0.01 uM after 48 hrs by sulforhodamine B assay; conditions: read-out: Activity
[15] = system: TK-10; assay: Growth inhibition of human TK10 cells after 48 hrs by sulforhodamine B assay; conditions: TK-10, 48 h; for CC50: read-out: LC50 (the source's name); how it was run: as §3
[16] = system: SNB-75; assay: Cytotoxicity against human SNB75 cells assessed as cell growth at 0.1 uM after 48 hrs by sulforhodamine B assay; conditions: SNB-75, 48 h, read-out: Activity
[17] = system: SF-295; assay: Cytotoxicity against human SF295 cells assessed as cell growth at 0.01 uM after 48 hrs by sulforhodamine B assay; conditions: SF-295, 48 h, read-out: Activity
[18] = system: HCT-15; assay: Growth inhibition of human HCT15 cells after 48 hrs by sulforhodamine B assay; conditions: HCT-15, 48 h; how it was run: as §3
[19] = system: A549; assay: Cytotoxicity against human A549 cells assessed as cell growth at 1 uM after 48 hrs by sulforhodamine B assay; conditions: A549, 48 h, read-out: Activity; how it was run: as §1
[20] = system: RPMI-8226; assay: Cytotoxicity against human RPMI8226 cells assessed as cell growth at 0.01 uM after 48 hrs by sulforhodamine B assay; conditions: RPMI-8226, 48 h, read-out: Activity
[21] = system: ACHN; assay: Cytotoxicity against human ACHN cells assessed as cell growth at 10 '-5 M after 48 hrs by sulforhodamine B assay; conditions: read-out: Activity
How it was run: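 Primary NCI-60 single-dose screen at 10 µM. Cells were grown in RPMI 1640 with 5% FBS and 2 mM L-glutamine and plated 24 h before drug addition. Compound was solubilized in DMSO, then exposed for 48 h at 37 °C under 5% CO2. Cells were TCA-fixed and stained with SRB, and absorbance was read at 515 nm. Growth was expressed relative to time-zero and untreated controls.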

[22] = system: 786-0; assay: Cytotoxicity against human 786-0 cells assessed as cell growth at 100 uM after 48 hrs by sulforhodamine B assay; conditions: 786-0, 48 h, read-out: Activity; how it was run: as §1
[23] = system: OVCAR-3; assay: Cytotoxicity against human OVCAR3 cells assessed as cell growth at 0.1 uM after 48 hrs by sulforhodamine B assay; conditions: OVCAR-3, 48 h, read-out: Activity
[24] = system: PC-3; assay: Cytotoxicity against human PC3 cells assessed as cell growth at 10 uM after 48 hrs by sulforhodamine B assay; conditions: PC-3, 48 h, read-out: Activity
[25] = system: HCC 2998; assay: Growth inhibition of human HCC2998 cells after 48 hrs by sulforhodamine B assay; conditions: HCC 2998, 48 h; for CC50: read-out: LC50 (the source's name); how it was run: as §3
[26] = system: HT-29; assay: Cytotoxicity against human HT-29 cells assessed as cell growth at 10 uM after 48 hrs by sulforhodamine B assay; conditions: HT-29, 48 h, read-out: Activity; how it was run: as §2
[27] = system: HOP-62; assay: Cytotoxicity against human HOP62 cells assessed as cell growth at 0.01 uM after 48 hrs by sulforhodamine B assay; conditions: HOP-62, 48 h, read-out: Activity; how it was run: as §2

| SMILES | growth at 100 µM [1] [%] | growth at 0.1 µM [2] [%] | growth at 0.01 µM [3] [%] | growth at 0.1 µM [4] [%] | growth at 0.1 µM [5] [%] | growth at 0.01 µM [6] [%] | growth at 10 µM [7] [%] | growth at 10 µM [8] [%] | growth at 100 µM [9] [%] | growth at 1 µM [10] [%] | GI50 [11] [nM] | TGI [11] [nM] | CC50 [11] [µM] | growth at 100 µM [12] [%] | growth at 10 µM [13] [%] | growth at 0.01 µM [14] [%] | GI50 [15] [nM] | TGI [15] [nM] | CC50 [15] [µM] | growth at 0.1 µM [16] [%] | other results |
| --- | --- | --- | --- | --- | --- | --- | --- | --- | --- | --- | --- | --- | --- | --- | --- | --- | --- | --- | --- | --- | --- |
| Cc1ccc2nc(Nc3c(C)cccc3C)sc2c1 | 77 | 83 | 101 | 92 | 94 | 104 | 36 | 26.8 | 10 | 61 | > 100000 | > 100000 | > 100 | 30 | 58 | 98 | > 100000 | > 100000 | > 100 | 61 | growth at 0.01 µM [17]: 91%; GI50 [18]: 920 nM; LC50 [18]: > 100 µM; TGI [18]: > 100000 nM; growth at 1 µM [19]: 83%; growth at 0.01 µM [20]: 101%; growth at 10 µM [21]: 52.2%; growth at 100 µM [22]: 60%; growth at 0.1 µM [23]: 108%; growth at 10 µM [24]: 49%; GI50 [25]: > 100000 nM; TGI [25]: > 100000 nM; CC50 [25]: > 100 µM; growth at 10 µM [26]: 10%; growth at 0.01 µM [27]: 109% |
| Clc1cccc(Cl)c1Nc1nc2cccc(Cl)c2s1 | -87 | 73 | 99 | 90 | 94 | 98 | -94 | -71.3 | -75 | 68 | 1410 | 2750 | 5.39 | -63 | -34 | 100 | 1160 | 2570 | 5.67 | 85 | growth at 0.01 µM [17]: 93%; GI50 [18]: 1160 nM; LC50 [18]: 5.69 µM; TGI [18]: 2570 nM; growth at 1 µM [19]: 55%; growth at 0.01 µM [20]: 103%; growth at 10 µM [21]: -18.9%; growth at 100 µM [22]: -90%; growth at 0.1 µM [23]: 97%; growth at 10 µM [24]: -68%; GI50 [25]: 1340 nM; TGI [25]: 2780 nM; CC50 [25]: 5.74 µM; growth at 10 µM [26]: -71%; growth at 0.01 µM [27]: 104% |
